In brackets after ≈: the same amount, converted by molar mass.
Tests used:
Candida albicans [1] = assay: Antifungal activity against Candida albicans ATCC 10231 after 48 hrs by CLSI broth microdilution method; format: functional; conditions: ATCC 10231, 48 h
How it was run: (§1)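 Yeast CLSI broth microdilution (M27-A3). Compounds dissolved in DMSO at 100× the top test concentration, then diluted as serial two-fold dilutions in RPMI 1640 to final 0.125–64. Inoculum was 1.0–1.5 × 10^3 cells mL−1, incubated at 35 °C and read for growth at 48 h. MIC is the lowest concentration giving ≥50% growth inhibition versus growth control. Reported as the median of five replicates and as the geometric mean.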

Cryptococcus neoformans [2] = assay: Antifungal activity against Cryptococcus neoformans PMC 2136 after 72 hrs by CLSI broth microdilution method; format: functional; conditions: PMC 2136, 72 h
How it was run: (§2)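 Cryptococcus neoformans tested by CLSI broth microdilution in RPMI 1640, with serial two-fold dilutions from DMSO stocks at 100× the top concentration, final 0.125–64. Inoculum was 1.0–1.5 × 10^3 cells mL−1 at 35 °C, with growth read at 72 h. MIC is the lowest concentration with ≥50% growth inhibition versus control. Median of five replicates, plus geometric mean.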

Cryptococcus neoformans [3] = assay: Antifungal activity against Cryptococcus neoformans PMC 2107 after 72 hrs by CLSI broth microdilution method; format: functional; conditions: PMC 2107, 72 h; how it was run: as §2
Pichia kudriavzevii [4] = assay: Antifungal activity against Candida krusei PMC 0613 after 48 hrs by CLSI broth microdilution method; format: functional; conditions: PMC 0613, 48 h; how it was run: as §1
Nannizzia gypsea [5] = assay: Antifungal activity against Microsporum gypseum DSM 3824 after 72 hrs by CLSI broth microdilution method; format: functional; conditions: DSM 3824, 72 h
How it was run: (§3)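 Dermatophytes tested by CLSI broth microdilution for filamentous fungi (M38-A2). Serial two-fold dilutions of DMSO-dissolved compound in RPMI 1640, final 0.125–64. Inoculum was 0.4–5 × 10^4 CFU mL−1, incubated at 35 °C and read at 72 h. MIC80 is the lowest concentration giving ≥80% growth inhibition versus growth control. Median of five replicates, plus geometric mean.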

Candida albicans [6] = assay: Antifungal activity against Candida albicans PMC 1040R after 48 hrs by CLSI broth microdilution method; format: functional; how it was run: as §1
[7] = system: Trichophyton mentagrophytes; assay: Antifungal activity against Trichophyton mentagrophytes PMC 6552 after 72 hrs by CLSI broth microdilution method; format: functional; conditions: PMC 6552, 72 h; how it was run: as §3
Cryptococcus neoformans [8] = assay: Antifungal activity against Cryptococcus neoformans PMC 2103 after 72 hrs by CLSI broth microdilution method; format: functional; conditions: PMC 2103, 72 h; how it was run: as §2
Cryptococcus neoformans [9] = assay: Antifungal activity against Cryptococcus neoformans PMC 2111 after 72 hrs by CLSI broth microdilution method; format: functional; conditions: PMC 2111, 72 h; how it was run: as §2
Nakaseomyces glabratus [10] = assay: Antifungal activity against Candida glabrata PMC 0807 after 48 hrs by CLSI broth microdilution method; format: functional; conditions: PMC 0807, 48 h; how it was run: as §1
Pichia kudriavzevii [11] = assay: Antifungal activity against Candida krusei DSM 6128 after 48 hrs by CLSI broth microdilution method; format: functional; conditions: DSM 6128, 48 h; how it was run: as §1
Nakaseomyces glabratus [12] = assay: Antifungal activity against Candida glabrata PMC 0851R after 48 hrs by CLSI broth microdilution method; format: functional; how it was run: as §1
Candida albicans [13] = assay: Antifungal activity against Candida albicans PMC 1042R after 48 hrs by CLSI broth microdilution method; format: functional; how it was run: as §1
Cryptococcus neoformans [14] = assay: Antifungal activity against Cryptococcus neoformans PMC 2123 after 72 hrs by CLSI broth microdilution method; format: functional; conditions: PMC 2123, 72 h; how it was run: as §2
Candida albicans [15] = assay: Antifungal activity against Candida albicans ATCC 90028 after 48 hrs by CLSI broth microdilution method; format: functional; conditions: ATCC 90028, 48 h; how it was run: as §1
Nakaseomyces glabratus [16] = assay: Antifungal activity against Candida glabrata PMC 0850R after 48 hrs by CLSI broth microdilution method; format: functional; how it was run: as §1
[17] = system: Trichophyton mentagrophytes; assay: Antifungal activity against Trichophyton mentagrophytes DSM 4870 after 72 hrs by CLSI broth microdilution method; format: functional; conditions: DSM 4870, 72 h; how it was run: as §3
Candida tropicalis [18] = assay: Antifungal activity against Candida tropicalis DSM 11953 after 48 hrs by CLSI broth microdilution method; format: functional; conditions: DSM 11953, 48 h; how it was run: as §1
Cryptococcus neoformans [19] = assay: Antifungal activity against Cryptococcus neoformans PMC 2115 after 72 hrs by CLSI broth microdilution method; format: functional; conditions: PMC 2115, 72 h; how it was run: as §2
Candida parapsilosis [20] = assay: Antifungal activity against Candida parapsilosis ATCC 22019 after 48 hrs by CLSI broth microdilution method; format: functional; conditions: Lodderomyces parapsilosis, ATCC 22019, 48 h; how it was run: as §1
[21] = Cytotoxicity against human A549 cells after 48 hrs by MTT assay; format: cell-based
How it was run: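 A549 cells (ATCC CCL-185) seeded at 2 × 10^4/well in phenol-red-free RPMI 1640 with 10% FBS, L-glutamine, penicillin and streptomycin, at 37 °C and 5% CO2. Exposed 48 h to DMSO-dissolved compounds (final 16–256; at least five concentrations, triplicate). MTT added for 3–4 h, crystals solubilized, OD read at 570 nm. CC50 taken versus the DMSO control. Mean ± SD of two independent experiments.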

[22] = system: Trichophyton mentagrophytes; assay: Antifungal activity against Trichophyton mentagrophytes PMC 6503 after 72 hrs by CLSI broth microdilution method; format: functional; conditions: PMC 6503, 72 h; how it was run: as §3
Nakaseomyces glabratus [23] = assay: Antifungal activity against Candida glabrata PMC 0853R after 48 hrs by CLSI broth microdilution method; format: functional; how it was run: as §1
[24] = system: Trichophyton mentagrophytes; assay: Antifungal activity against Trichophyton mentagrophytes PMC 6515 after 72 hrs by CLSI broth microdilution method; format: functional; conditions: PMC 6515, 72 h; how it was run: as §3
Candida parapsilosis [25] = assay: Antifungal activity against Candida parapsilosis DSM 11224 after 48 hrs by CLSI broth microdilution method; format: functional; conditions: Lodderomyces parapsilosis, DSM 11224, 48 h; how it was run: as §1
Candida tropicalis [26] = assay: Antifungal activity against Candida tropicalis PMC 0910 after 48 hrs by CLSI broth microdilution method; format: functional; conditions: PMC 0910, 48 h; how it was run: as §1
Nakaseomyces glabratus [27] = assay: Antifungal activity against Candida glabrata PMC 0852R after 48 hrs by CLSI broth microdilution method; format: functional; how it was run: as §1
Candida albicans [28] = assay: Antifungal activity against Candida albicans ATCC 10261 after 48 hrs by CLSI broth microdilution method; format: functional; conditions: ATCC 10261, 48 h; how it was run: as §1
Candida albicans [29] = assay: Antifungal activity against Candida albicans ATCC 76615 after 48 hrs by CLSI broth microdilution method; format: functional; conditions: ATCC 76615, 48 h; how it was run: as §1
[30] = system: Trichophyton mentagrophytes; assay: Antifungal activity against Trichophyton mentagrophytes PMC 6509 after 72 hrs by CLSI broth microdilution method; format: functional; conditions: PMC 6509, 72 h; how it was run: as §3
Nannizzia gypsea [31] = assay: Antifungal activity against Microsporum gypseum PMC 7331 after 72 hrs by CLSI broth microdilution method; format: functional; conditions: PMC 7331, 72 h; how it was run: as §3
Nannizzia gypsea [32] = assay: Antifungal activity against Microsporum gypseum PMC 7303 after 72 hrs by CLSI broth microdilution method; format: functional; conditions: PMC 7303, 72 h; how it was run: as §3
[33] = system: Trichophyton mentagrophytes; assay: Antifungal activity against Trichophyton mentagrophytes PMC 6531 after 72 hrs by CLSI broth microdilution method; format: functional; conditions: PMC 6531, 72 h; how it was run: as §3
Candida albicans [34] = assay: Antifungal activity against Candida albicans PMC 1041R after 48 hrs by CLSI broth microdilution method; format: functional; how it was run: as §1
Nakaseomyces glabratus [35] = assay: Antifungal activity against Candida glabrata PMC 0805 after 48 hrs by CLSI broth microdilution method; format: functional; conditions: PMC 0805, 48 h; how it was run: as §1
Candida albicans [36] = assay: Antifungal activity against Candida albicans PMC 1011 after 48 hrs by CLSI broth microdilution method; format: functional; conditions: PMC 1011, 48 h; how it was run: as §1
Candida albicans [37] = assay: Antifungal activity against Candida albicans ATCC 20891 after 48 hrs by CLSI broth microdilution method; format: functional; conditions: ATCC 20891, 48 h; how it was run: as §1
Cryptococcus neoformans [38] = assay: Antifungal activity against Cryptococcus neoformans DSM 11959 after 72 hrs by CLSI broth microdilution method; format: functional; conditions: DSM 11959, 72 h; how it was run: as §2
Candida albicans [39] = assay: Antifungal activity against Candida albicans ATCC 24433 after 48 hrs by CLSI broth microdilution method; format: functional; conditions: ATCC 24433, 48 h; how it was run: as §1
Cryptococcus neoformans [40] = assay: Antifungal activity against Cryptococcus neoformans PMC 2102 after 72 hrs by CLSI broth microdilution method; format: functional; conditions: PMC 2102, 72 h; how it was run: as §2
Candida albicans [41] = assay: Antifungal activity against Candida albicans ATCC 3153 after 48 hrs by CLSI broth microdilution method; format: functional; conditions: ATCC 3153, 48 h; how it was run: as §1

O=C(Nc1ccc(N2CCN(c3ccc(Cl)cc3)CC2)cc1)OC(Cn1ccnc1)c1ccc(F)cc1 (stereo unspecified)
MIC50 (Candida albicans [1]): 4 mg/L (≈ 7.69 µM)
MIC50 (Cryptococcus neoformans [2]): 0.125 mg/L (≈ 0.24 µM)
MIC50 (Cryptococcus neoformans [3]): 0.25 mg/L (≈ 0.481 µM)
MIC50 (Pichia kudriavzevii [4]): 0.125 mg/L (≈ 0.24 µM)
MIC80 (Nannizzia gypsea [5]): 4 mg/L (≈ 7.69 µM)
MIC50 (Candida albicans [6]): 64 mg/L (≈ 123 µM)
MIC80 [7]: 8 mg/L (≈ 15.4 µM)
MIC50 (Cryptococcus neoformans [8]): 0.25 mg/L (≈ 0.481 µM)
MIC50 (Cryptococcus neoformans [9]): 0.5 mg/L (≈ 0.962 µM)
MIC50 (Nakaseomyces glabratus [10]): 1 mg/L (≈ 1.92 µM)
MIC50 (Pichia kudriavzevii [11]): 1 mg/L (≈ 1.92 µM)
MIC50 (Nakaseomyces glabratus [12]): 64 mg/L (≈ 123 µM)
MIC50 (Candida albicans [13]): 2 mg/L (≈ 3.85 µM)
MIC50 (Cryptococcus neoformans [14]): 0.5 mg/L (≈ 0.962 µM)
MIC50 (Candida albicans [15]): 0.25 mg/L (≈ 0.481 µM)
MIC50 (Nakaseomyces glabratus [16]): 1 mg/L (≈ 1.92 µM)
MIC80 [17]: 8 mg/L (≈ 15.4 µM)
MIC50 (Candida tropicalis [18]): 0.5 mg/L (≈ 0.962 µM)
MIC50 (Cryptococcus neoformans [19]): 0.25 mg/L (≈ 0.481 µM)
MIC50 (Candida parapsilosis [20]): 0.25 mg/L (≈ 0.481 µM)
CC50 at 48 h [21]: 172 mg/L (≈ 330 µM)
MIC80 [22]: 8 mg/L (≈ 15.4 µM)
MIC50 (Nakaseomyces glabratus [23]): 4 mg/L (≈ 7.69 µM)
MIC80 [24]: 8 mg/L (≈ 15.4 µM)
MIC50 (Candida parapsilosis [25]): 0.125 mg/L (≈ 0.24 µM)
MIC50 (Candida tropicalis [26]): 2 mg/L (≈ 3.85 µM)
MIC50 (Nakaseomyces glabratus [27]): 4 mg/L (≈ 7.69 µM)
MIC50 (Candida albicans [28]): 1 mg/L (≈ 1.92 µM)
MIC50 (Candida albicans [29]): 8 mg/L (≈ 15.4 µM)
MIC80 [30]: 8 mg/L (≈ 15.4 µM)
MIC80 (Nannizzia gypsea [31]): 8 mg/L (≈ 15.4 µM)
MIC80 (Nannizzia gypsea [32]): 4 mg/L (≈ 7.69 µM)
MIC80 [33]: 8 mg/L (≈ 15.4 µM)
MIC50 (Candida albicans [34]): 1 mg/L (≈ 1.92 µM)
MIC50 (Nakaseomyces glabratus [35]): 0.125 mg/L (≈ 0.24 µM)
MIC50 (Candida albicans [36]): 0.25 mg/L (≈ 0.481 µM)
MIC50 (Candida albicans [37]): 0.125 mg/L (≈ 0.24 µM)
MIC50 (Cryptococcus neoformans [38]): 0.25 mg/L (≈ 0.481 µM)
MIC50 (Candida albicans [39]): 4 mg/L (≈ 7.69 µM)
MIC50 (Cryptococcus neoformans [40]): 0.25 mg/L (≈ 0.481 µM)
MIC50 (Candida albicans [41]): 8 mg/L (≈ 15.4 µM)
